Test results from ChEMBL document CHEMBL1156410, “Design and synthesis of a combinatorial chemistry library of 7-acyl, 10-acyl, and 7,10-diacyl analogues of paclitaxel (taxol) using solid phase synthesis” (J Nat Prod, 2002).
Converted amounts (≈) assume the structure as drawn.

Assays:
[1] = Induction of tubulin polymerization at 0.1 uM by DAPI fluorescence method relative to control
In short: (§1)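 Microplate assay in PMEG buffer (100 mM PIPES, 1 mM MgSO₄, 2 mM EGTA, 0.1 mM GTP, pH 6.9) containing ligand; DAPI final 10 µM, tubulin final 5 µM. Fluorescence followed at 37 °C, excitation 360/40 nm, emission 460/40 nm. Change in fluorescence normalized to the curve of 10 µM paclitaxel standard. Samples in duplicate, triplicate or quadruplicate; concentrations over 2 orders of magnitude tested.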

[2] = Octanol-water partition coefficient, log P in 0.1 N aqueous HCl; assay type: physicochemical
In short: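 Compound partitioned between 1-octanol and 0.1 N aqueous HCl with vigorous shaking for 1 h.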

[3] = Induction of tubulin polymerization at 1 uM by DAPI fluorescence method relative to control; in short: as §1
[4] = Induction of tubulin polymerization by DAPI fluorescence method; settings: read-out: I50; in short: as §1
A2780 = experiment: Cytotoxicity against human A2780 cells; assay type: functional, cell-based
[5] = Induction of tubulin polymerization at 10 uM by DAPI fluorescence method relative to control; in short: as §1

| Activity [1] [%] | logP [2] | Activity [3] [%] | IC50 [4] [µM] | Activity [5] [%] | Compound | IC50 (A2780) [µg/mL] |
| --- | --- | --- | --- | --- | --- | --- |
| 2.3 | 0.017 | 66 | 0.55 | 100 | CC(=O)O[C@H]1C(=O)[C@@]2(C)[C@H]([C@H](OC(=O)c3ccccc3)[C@]3(O)C[C@H](OC(=O)[C@H](O)[C@@H](NC(=O)c4ccccc4)c4ccccc4)C(C)=C1C3(C)C)[C@]1(OC(C)=O)CO[C@@H]1C[C@@H]2O [PACLITAXEL] | 0.136 (≈ 0.159 µM) |
|  | 0.155 |  | 1.65 |  | CC(=O)O[C@@]12CO[C@@H]1C[C@H](OC(=O)CN1CCN(c3ccccn3)CC1)[C@@]1(C)C(=O)[C@H](O)C3=C(C)[C@@H](OC(=O)[C@H](O)[C@@H](NC(=O)c4ccccc4)c4ccccc4)C[C@@](O)([C@@H](OC(=O)c4ccccc4)[C@H]21)C3(C)C | 0.014 (≈ 0.0138 µM) |
|  |  |  | 1.02 |  | CC(=O)O[C@@]12CO[C@@H]1C[C@H](OC(=O)CN1CCCCC1)[C@@]1(C)C(=O)[C@H](O)C3=C(C)[C@@H](OC(=O)[C@H](O)[C@@H](NC(=O)c4ccccc4)c4ccccc4)C[C@@](O)([C@@H](OC(=O)c4ccccc4)[C@H]21)C3(C)C | 0.18 (≈ 0.192 µM) |
|  |  |  | 1.3 |  | CC(=O)O[C@@]12CO[C@@H]1C[C@H](OC(=O)CN1CCOCC1)[C@@]1(C)C(=O)[C@H](O)C3=C(C)[C@@H](OC(=O)[C@H](O)[C@@H](NC(=O)c4ccccc4)c4ccccc4)C[C@@](O)([C@@H](OC(=O)c4ccccc4)[C@H]21)C3(C)C | 0.2 (≈ 0.213 µM) |
